These results are taken from ChEMBL document CHEMBL5236607, “Membrane-Active Cyclic Amphiphilic Peptides: Broad-Spectrum Antibacterial Activity Alone and in Combination with Antibiotics” (J Med Chem, 2022).

A short description of data set [1]: Hemolytic activity in human RBC incubated for 2 hrs by spectrophotometric assay. The class given is toxicity, cell-based, Erythrocyte. Conditions: human red blood cells (RBC). The gist of the method:
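Human RBCs with buffy coat removed, washed in PBS pH 7.4. Two-fold peptide dilutions in PBS mixed 1:1 with 4% (v/v) RBC suspension. Incubation 2 h at 37 °C without agitation, then centrifugation. Supernatant hemoglobin read at 567 nm. PBS set 0% and 1% Triton X-100 set 100% lysis. Triplicate.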

Data set [2] is described as follows: Therapeutic index, ratio of HC50 for human RBC to MIC for methicillin resistant Staphylococcus aureus ATCC BAA-1556. The gist of the method:
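Human RBCs washed in PBS pH 7.4 and mixed 1:1 with two-fold peptide dilutions (4% v/v suspension), 2 h at 37 °C. Hemoglobin in supernatant read at 567 nm against PBS (0%) and 1% Triton X-100 (100%). HC50 is the concentration giving 50% hemolysis. Index is HC50 divided by MIC against MRSA.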

In data set [3] the test system is Escherichia coli. Put plainly: Induction of resistance development in Escherichia coli ATCC BAA-2452 assessed as increase in MIC by microtiter plate reader assay. The class given is functional, organism-based. The gist of the method:
(§1)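 Serial passage resistance assay with 2-fold microdilution MICs in 96-well plates. Each passage takes the well with the highest concentration still permitting growth, adjusts it to 0.5 McFarland, and dilutes it to a final 5 × 10^5 CFU/mL for the next passage. Eighteen passages; MIC recorded at each. Triplicate.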

Data set [4] has as its system Staphylococcus aureus. Nature of the data set: Induction of resistance development in methicillin resistant Staphylococcus aureus ATCC BAA-1556 assessed as increase in MIC by microtiter plate reader assay. It counts as functional, organism-based. The gist of the method: as §1
Data set [5] relates to Escherichia coli. Put plainly: Induction of resistance development in Escherichia coli ATCC 25922 assessed as increase in MIC by microtiter plate reader assay. It counts as functional, organism-based.
Data set [6] has as its system Staphylococcus aureus. Put plainly: Induction of resistance development in Staphylococcus aureus ATCC 29213 assessed as increase in MIC by microtiter plate reader assay. The class given is functional, organism-based. The gist of the method:
as §1

Data set [7] is described as follows: Membrano-lytic effect in mammalian membrane mimic DOPC/cholesterol (10:1) large unilamellar vesicles assessed as calcein leakage measured at 50 microg/ml measured after 100 mins by multimode microplate reader assay. It counts as cell membranes. Conditions: dose 50.0 µg/ml. The gist of the method: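 Calcein (70 mM) loaded into extruded 100 nm LUVs: DOPC:DOPG 7:3 (w/w) as the bacterial mimic, DOPC/cholesterol 10:1 (w/w) as the mammalian mimic. Free dye removed by gel filtration. Liposomes at 40 μM final lipid in PBS mixed 1:1 with peptide (5–50 μg/mL). Fluorescence (ex 490/em 520 nm) read every 10 min for 100 min; Triton X-100 defines 100% release. Triplicate.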

The subject of another data set is Klebsiella pneumoniae. Put plainly: Antibacterial activity against Klebsiella pneumoniae ATCC BAA-1705 incubated for 24 hrs by checkerboard assay. It counts as functional.
The next data set relates to Pseudomonas aeruginosa. Nature of the data set: Antibacterial activity against Pseudomonas aeruginosa ATCC […] incubated for 24 hrs by checkerboard assay. It counts as functional.
The test system of data set [8] is Staphylococcus aureus. Nature of the data set: Antibacterial activity against methicillin resistant Staphylococcus aureus ATCC BAA-1556 incubated for 24 hrs by checkerboard assay. It counts as functional.

Active and inactive are the calls of the source.

What is called HC50 is the concentration that lyses half of the red blood cells. Lower therefore signals stronger haemolysis. In the case of `N=C(N)NCCC[C@@H]1NC(=O)[C@H](CCCNC(=N)N)NC(=O)[C@H](CCCNC(=N)N)NC(=O)[C@H](Cc2c[nH]c3ccccc23)NC(=O)[C@H](Cc2c[nH]c3ccccc23)NC(=O)[C@H](Cc2c[nH]c3ccccc23)NC(=O)[C@H](Cc2c[nH]c3ccccc23)NC(=O)[C@H](Cc2c[nH]c3ccccc23)NC(=O)[C@H](CCCNC(=N)N)NC1=O`, the HC50 at 2 h in data set [1] came to 100 µg/mL. The TI in data set [2] is 12.5.

With `CCCCCCCCCC(=O)N[C@@H](Cc1c[nH]c2ccccc12)C(=O)N[C@H](CC(N)=O)C(=O)N[C@@H](CC(=O)O)C(=O)N[C@@H]1C(=O)NCC(=O)N[C@@H](CCCN)C(=O)N[C@@H](CC(=O)O)C(=O)N[C@H](C)C(=O)N[C@@H](CC(=O)O)C(=O)NCC(=O)N[C@H](CO)C(=O)N[C@@H]([C@H](C)CC(=O)O)C(=O)N[C@@H](CC(=O)c2ccccc2N)C(=O)O[C@@H]1C`, the result in the data set on Escherichia coli [3], in the data set on Staphylococcus aureus [4], in the data set with Escherichia coli [5] and in the data set with Staphylococcus aureus [6] was Active. Further, the Activity in data set [7] is 7%.

By MIC is commonly meant the smallest concentration in the dilution series that meets the test's criterion for growth inhibition. Take `C[C@@H](O)[C@H]1C(=O)N2C(C(=O)O)=C(S[C@@H]3CN[C@H](C(=O)N(C)C)C3)[C@H](C)[C@H]12` [MEROPENEM]: the MIC with Klebsiella pneumoniae amounted to 256 µg/mL; in the data set on Pseudomonas aeruginosa, 32 µg/mL; in the data set on Staphylococcus aureus [8], 32 µg/mL.
